HSF-1 act = increases HSF-1 driven luciferase reporter signal | NIH3T3-HGL HSF-1 luciferase reporter, MG132, 8 h; 100% = twice DMSO control signal | activation, % at 9 µM | actives 1.7% (n = 300,000) | AID 504408;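 active = mean replicate activation of at least 50% with a set share of replicates each reaching 50%; inconclusive = only one of those two conditions met; inactive = mean below 50% and too few replicates reaching it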
Calb FLC = affects C. albicans growth with fluconazole; C. albicans CaCi-2 + fluconazole, Alamar Blue growth, 48 h; growth inhibition, % (no concentration beside the values); actives 0.57% (n = 300,000);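 active = growth inhibition above about 58% in most replicates, limit read from the data, passing the limit was not always enough; inconclusive = exactly half the replicates above a set limit; inactive = most replicates below a set limit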;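 note: all wells also contain fluconazole at 8 µg/ml as a sub-toxic cotreatment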
T cruzi repl = T. cruzi replication inhibition; T. cruzi beta-gal in NIH3T3, luminescence, 90 h; inhibition, % (test concentration not listed); actives 1.4% (n = 300,000);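 active = mean inhibition across valid replicates above about 55%, limit read from the data; inconclusive = mean below that limit but half or more replicates reach it; inactive = mean below it, under half of replicates reach it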;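 note: signal also drops with host cell toxicity which is not excluded here; higher percent means less beta-gal luminescence so fewer parasites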
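System: Mouse NIH/3T3 fibroblasts infected with β-gal-expressing T. cruzi Tulahuen C4 | Quantity: NIH/3T3 cells, 5,000 per well | Reagent: 5000 reporter trypomastigotes per well | Dosing: Compound pinned at 50 nL/well, DMSO | Schedule: 3 h host attachment, then at least 90 h co-culture | Detection: GalScreen luminescence, 60 min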
HIF act = HIF pathway transcriptional activation; U2OS HRE-luciferase reporter, luminescence; normalized: DMSO 0%, desferrioxamine 100%; activation, % at 7.5 µM (by protocol); actives 0.32% (n = 300,000); AID 1910;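 active = mean activation of at least 10% of the iron chelator positive control signal, with at least half of replicates also reaching 10%; inconclusive = mean and replicate majority disagree about reaching 10%; inactive = mean and most replicates under 10%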
HSF1 inhib = HSF1 inhibition | NIH3T3-HGL HSE-luciferase, MG132-induced, luminescence 8 h; hits give low values | activity change, negative = inhibition, % at 7.5 µM (by protocol) | actives 0.77% (n = 300,000) | AID 2098;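 active = more than half of replicate wells show activity change below -50%, luminescence cut by over half; inconclusive = some wells, but at most half, below -50%; inactive = no replicate well below -50%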;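 note: luciferase reports HSF-1 transcriptional activity via heat shock element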
Hits are given with their value; 0 = inactive; ? = inconclusive; - = no result given. Hits are enriched below; roughly 4.4% of the tested compounds scored in any of these assays.

SMILES	HSF-1 act	Calb FLC	T cruzi repl	HIF act	HSF1 inhib
CCC(C)[C@H](NC(=O)N1CCC(C)CC1)C(=O)OC (stereo partly drawn)	0	0	0	0	0
O=C(NCc1ccc(F)cc1)C(c1ccccc1)N(CC1CCCO1)C(=O)Cn1nnc2ccccc21 (stereo not drawn)	0	92	0	0	0
CCOC(=O)c1c(-c2ccccc2)oc2cc(CN(C)C)c(O)c(CN(C)C)c12	0	0	0	12	0
Cc1ccccc1CN1CCN(S(=O)(=O)c2cccs2)CC1	0	0	0	0	0
COc1ccc(C(C#N)N2CCC(c3ccccc3)=N2)cc1OC (stereo not drawn)	0	0	0	0	0
Clc1c(CSc2nc3ccccc3o2)nc2ccccn12	87	0	0	0	0
COc1cc(NC(=O)CC(C)S(=O)(=O)c2ccc3c(c2)NC(=O)CO3)cc(OC)c1OC (stereo not drawn)	54.7	0	0	0	0
c1ccc(C2=Nc3ccccc3SC2c2nc3ccccc3[nH]2)cc1 (stereo not drawn)	83.8	0	0	0	0
c1cnc2c(OCc3nc4ccccc4[nH]3)cccc2c1	67.5	0	0	0	0
CCN(C1CCCCC1)S(=O)(=O)c1ccc(S(=O)(=O)NCCc2ccncc2)cc1	0	0	?	0	0
O=C(CN1c2ccccc2Sc2ccccc21)N/N=C/c1ccc(Cl)cc1Cl	0	0	0	0	0
Clc1ccc(-c2nc(/C=N/N3CCOCC3)c3ccccn23)cc1	53	0	0	0	0
CCOc1ccc2nc(N3CCCCCC3)sc2c1	71.7	0	0	0	0
CCc1ccc(-c2nc(CSCC(=O)NCc3ccco3)c(C)o2)cc1	0	0	0	0	-71.8
COCCNC(=O)c1ccc(NC(=O)C2(c3ccccc3)CCCC2)cc1	0	0	0	0	0
Nc1ccc(N2CCCCC2)cc1N1CCCCC1	0	0	62	0	0
Oc1ccccc1C1NN=C(c2ccccc2)S1 (stereo not drawn)	81	0	0	0	0
O=C(NC1CCCCC1)c1cc(-c2ccc(F)cc2)on1	54	0	0	0	0
Cc1cccc(C)c1NC(=S)N(Cc1ccccc1)Cc1cccnc1	0	0	79.2	0	0
CCN1CCN(CC(=O)N2c3ccccc3Sc3ccccc32)CC1	0	0	0	0	0
CCCNC(=O)NC(=O)CN1CCCC1c1ccc2c(c1)OCCO2 (stereo not drawn)	0	0	0	0	0
CC(C)NC(=O)Cn1c(=O)n(CC(=O)N2CCCCC2)c(=O)c2sccc21	0	0	0	0	0
CC(=O)Nc1ccc(NC(=O)C(C)OC(=O)C2CCN(S(=O)(=O)c3ccc4c(c3)OCCO4)CC2)cc1 (stereo not drawn)	0	0	0	0	0
Cc1cc(C(=O)N/N=C/c2ccc([N+](=O)[O-])o2)c(C)o1	0	0	0	0	0
CC(=O)N1CCN(c2ccc(NC(=O)c3ccc(Cl)c(Cl)c3)cc2)CC1	0	0	0	0	0
SMILES	HSF-1 act	Calb FLC	T cruzi repl	HIF act	HSF1 inhib
Cc1ccnc(NC(=O)c2cc3ccccc3oc2=O)c1	67	0	0	0	0
O=C(NC(NC(=S)Nc1ccc(Cl)c(Cl)c1)C(Cl)(Cl)Cl)c1ccco1 (stereo not drawn)	0	0	0	0	0
COc1ccc(/C=N/N2CCN(c3ccc(Cl)cc3)CC2)cc1	0	0	0	0	0
Cc1ccccc1Nc1cc(C)c2c(O)cccc2n1	0	0	0	0	0
Cn1c(CSc2nc3ccccc3n2C)nc2ccccc21	70	0	0	0	0
O=C(/C=C/c1cn(-c2ccccc2)nc1-c1ccccc1)Nc1ccc(C(=O)O)cc1	0	0	0	16	0
O=c1c(Cl)c(Cl)cnn1Cc1nnc(-c2ccc(Cl)cc2)o1	0	0	60	0	?
O=C1CCCCC1C(O)c1ccc(Cl)cc1 (stereo not drawn)	0	0	0	0	0
Cc1ccc(-n2ncc3ccccc3c2=O)cc1Cl	88	0	0	0	0
CCC(=O)NC(c1ccccc1OC)c1ccc2cccnc2c1O (stereo not drawn)	0	103	60	35	0
CC(=O)N/C(=C/c1ccc2c(c1)OCO2)C(=O)NCC(=O)O	0	?	0	0	0
COc1ccc(SCCc2ccncc2)cc1	0	0	70	0	0
